# PMC9514064 (Protein Science : A Publication of the Protein Society, 2022)
# Values joined by “and” are separate entries in the source; they are usually repeats but may differ in a detail not shown here. Equal values may be shown once. Read-outs that look alike come from different tables or passages of the source.
# What was measured:
# Bha TRAP12 [1] = molecular target: T1, Bha TRAP12 (Halalkalibacterium halodurans, UniProt Q9KCC6); test: Isothermal titration calorimetry, Trp into TRAP; format: binding, B. halodurans; details: ITC 25°C, two-sites model
# T1 sequence (Q9KCC6 1-76): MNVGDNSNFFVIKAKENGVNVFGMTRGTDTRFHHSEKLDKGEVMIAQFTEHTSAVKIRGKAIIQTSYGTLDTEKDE
# Summary of the method: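 Tag-free protein (C-terminal ENLYFQ left after TEV cleavage), expressed in E. coli BL21(DE3), made Trp-free by Gdn-HCl denaturation, RP-HPLC, refolding and SEC, then dialysed into buffer A (100 mM NaCl, 50 mM NaPO₄, pH 8.0). 293 μM Trp (in dialysate) titrated into 23 μM protomers, 25°C, 307 rpm. Integrated heats fit to a two-sites model; oligomer concentration corrected via fitted n; 200-sample bootstrap confidence intervals.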
# Bha TRAP12 [2] = molecular target: T1, Bha TRAP12; format: binding, B. halodurans
# Summary of the method: (§1)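 Apo protein dialysed into 400 mM ammonium acetate, adjusted to pH 8 with NH₄OH. Samples of 6.0–7.4 μM protein with 0–140 μM Trp were prepared fresh in parallel. Native MS on an Orbitrap UHMR at ~25°C, each point in triplicate with different emitters. Abundances of the 0–12-bound states came from peak areas, with protein concentration corrected by a quadratic independent-sites fit. A 12-site NN model was fit globally by Powell minimisation; uncertainties are SD of three repeats.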
# Bst TRAP12 ∆71 = molecular target: T2, Bst TRAP12 ∆71 (Geobacillus stearothermophilus, UniProt Q9X6J6); format: binding, B. stearothermophilus
# T2 sequence (Q9X6J6 1-69 limits assumed): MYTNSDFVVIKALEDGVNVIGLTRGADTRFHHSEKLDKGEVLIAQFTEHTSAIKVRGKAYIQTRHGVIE
# Summary of the method: as §1
# Bst TRAP11 = molecular target: T3, Bst TRAP11 (Geobacillus stearothermophilus, UniProt Q9X6J6); format: binding, B. stearothermophilus
# T3 sequence (Q9X6J6 1-74): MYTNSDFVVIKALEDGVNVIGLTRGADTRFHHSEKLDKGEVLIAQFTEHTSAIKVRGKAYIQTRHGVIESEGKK
# Summary of the method: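 Apo 11-mer protein dialysed into 400 mM ammonium acetate. Samples of 6.0–7.4 μM protein with 0–140 μM Trp (serial dilutions) were prepared fresh in parallel. Native MS on an Orbitrap UHMR at ~25°C. Relative abundances of Trp-bound states came from integrated peak areas, with binding-site concentration corrected by a quadratic independent-sites fit. Populations were fit globally to a nearest-neighbour model (ΔG₀, ΔGα) by Powell minimisation.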
# [3] = 1/(αK 0), NN model, dissociation constant for sites with one bound neighbor, ~25°C
# [4] = 1/K 0, NN model, dissociation constant for isolated sites, ~25°C
# [5] = NN model, sites with 1 occupied neighbor, ~25°C
# [6] = NN model, sites with no occupied neighbors, room temperature ~25°C, 400 mM ammonium acetate
compound,measurement,setting,value
"N[C@@H](Cc1c[nH]c2ccccc12)C(=O)O [Trp, tryptophan]","n (fitted binding sites), Site 1",Bha TRAP12 [1]; buffer A,≈ 1
same,"n (fitted binding sites), Site 2",Bha TRAP12 [1]; buffer A,~ 11
same,Kd,"Bha TRAP12 [1]; Kd,1 (Site 1), first Trp",1.8 ± 0.3 µM
same,Kd,Bha TRAP12 [2]; [3],2.8 ± 0.8 µM
same,Kd,Bha TRAP12 [2]; [4],720 ± 140 µM
same,Cooperativity factor α,"Bha TRAP12 [2]; NN model, K N1/K 0, fold increase in affinity with one occupied neighbor",256 and 256 ± 87
same,ΔG 0 + ΔG α,Bha TRAP12 [2]; [5],-7.6 ± 0.2 kcal/mol
same,ΔG 0,Bha TRAP12 [2]; [6],-4.3 ± 0.1 kcal/mol
same,Kd,Bst TRAP12 ∆71; [3],7.8 ± 1.2 µM
same,Kd,Bst TRAP12 ∆71; [4],217 ± 13 µM
same,Cooperativity factor α,"Bst TRAP12 ∆71; NN model, K N1/K 0",28 and 28 ± 5
same,ΔG 0 + ΔG α,Bst TRAP12 ∆71; [5],-7.0 ± 0.1 kcal/mol
same,ΔG 0,Bst TRAP12 ∆71; [6],-5.00 ± 0.03 kcal/mol
same,Kd,Bst TRAP11; [3],4.4 ± 1.9 µM
same,Kd,Bst TRAP11; [4],36 ± 12 µM
same,Cooperativity factor α,"Bst TRAP11; NN model, K N1/K 0",8 and 8 ± 5
same,coupling energy ΔG α,"Bst TRAP11; NN model, between adjacent sites",−1.2 ± 0.3 kcal mol^−1 interaction^−1
same,ΔG 0 + ΔG α,Bst TRAP11; [5],-7.3 ± 0.3 kcal/mol
same,ΔG 0,Bst TRAP11; [6],-6.1 ± 0.2 kcal/mol
